Columns and labels:
Rattus norvegicus [1] = species: Rattus norvegicus; test: Inhibition of testosterone-enhanced ventral prostate weight in castrated immature Sprague-Dawley rat; format: functional, Prostate gland; set-up: concentration or dose not given beside the values
Method in brief: (§1)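 This was an antagonist mode in castrated immature male rats. Animals were dosed orally once daily for 5 days at 2 mg/day in 20% cyclodextrin, together with testosterone propionate 0.1 mg/day (about 1.3 mg/kg) subcutaneously in sesame oil, n = 3 per group. Percent inhibition of prostate weight was scaled with the vehicle group set to 100% and the testosterone-alone group set to 0%.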

Rattus norvegicus [2] = test: Androgenic activity in castrated immature Sprague-Dawley rat assessed as ventral prostate weight stimulation at 2 mg/day, po by Hersherberger assay; format: functional, Prostate gland
Method in brief: (§2)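 Castrated immature male rats were given oral doses once daily for 5 days in 20% cyclodextrin vehicle, n = 3 per group. Ventral prostate weight was normalized to the vehicle control. Percent stimulation was scaled with the vehicle group set to 0% and the testosterone-alone group set to 100%.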

Rattus norvegicus [3] = test: Anabolic activity assessed as stimulation of levator ani muscle weight in castrated immature Sprague-Dawley rat at 2 mg/day, po by Hersherberger assay
Rattus norvegicus [4] = test: Anabolic activity assessed as stimulation of levator ani muscle weight in sc dosed castrated immature Sprague-Dawley rat by Hersherberger assay; format: functional; conditions: in the assay text read “po dosed” for “sc dosed”
Method in brief: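 Castrated immature male rats received testosterone propionate by subcutaneous injection at the nape of the neck, 5 mg/kg in sesame oil. Levator ani weight was measured as percent stimulation, with the vehicle control set to 0% and the testosterone-alone group set to 100%.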

Rattus norvegicus [5] = species: Rattus norvegicus; test: Androgenic activity in castrated immature Sprague-Dawley rat assessed as ventral prostate weight stimulation at 3 mg/ day by Hersherberger assay; format: functional, Prostate gland; method in brief: as §2
Rattus norvegicus [6] = test: Inhibition of ventral prostate weight in castrated immature Sprague-Dawley rat at 2 mg/day, po; format: functional, Prostate gland; set-up: scale not given: the % may be the effect or the level left; method in brief: as §1
Rattus norvegicus [7] = test: Anabolic activity assessed as stimulation of levator ani muscle weight in castrated immature Sprague-Dawley rat at 5 mg/day, sc by Hersherberger assay; format: functional
Method in brief: (§3)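 Castrated immature male rats; agent given subcutaneously by injection at the nape of the neck in sesame oil. Compounds in the same table were dosed once daily for 5 days with N = 3/group. Tissue weight is expressed as percent stimulation, with the vehicle-treated control set to 0% and the testosterone-alone control set to 100%.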

Rattus norvegicus [8] = test: Androgenic activity in castrated immature Sprague-Dawley rat assessed as ventral prostate weight stimulation at 5 mg/day, sc by Hersherberger assay; format: functional, Prostate gland; method in brief: as §3

Row | Compound | Inhibition (Rattus norvegicus [1]) | Activity (Rattus norvegicus [2]) | Activity (Rattus norvegicus [3]) | ED50 (Rattus norvegicus [4]) | Activity (Rattus norvegicus [5]) | Activity (Rattus norvegicus [6]) | Activity (Rattus norvegicus [7]) | Activity (Rattus norvegicus [8])
1 | C[C@](O)(CS(=O)(=O)c1ccc(F)cc1)C(=O)Nc1ccc(C#N)c(C(F)(F)F)c1 [(R)-BICALUTAMIDE] | 70% | – | – | – | – | – | – | –
2 | CCC12CC(C(F)(F)F)=NN1C(N)=N/C2=N\c1ccc(C#N)c(C(F)(F)F)c1 (centres undefined) | <10% | <10% | 16% | – | – | – | – | –
3 | CCN(CC)/C(=N\c1ccc(C#N)c(C(F)(F)F)c1)C1(C)CC(C(F)(F)F)=NN1 (centres undefined) | <10% | 22% | 32% | – | – | – | – | –
4 | CC12CC=NN1C(N)=N/C2=N\c1ccc(C#N)c(C(F)(F)F)c1 (centres undefined) | <10% | <10% | <10% | – | – | – | – | –
5 | CCN/C(=N\c1ccc(C#N)c(C(F)(F)F)c1)C1(C)CC(C(F)(F)F)=NN1 (centres undefined) | 18% | <10% | 50% | – | – | – | – | –
6 | CC12CC(C(F)(F)F)=NN1C(N)=N/C2=N\c1ccc(Cl)c(Cl)c1 (centres undefined) | 31% | <10% | <10% | – | – | – | – | –
7 | CC12CC(C(F)(F)F)=NN1C(N)=N/C2=N\c1ccc(Br)c(C(F)(F)F)c1 (centres undefined) | <10% | <10% | <10% | – | – | – | – | –
8 | CCOC(=O)C1=NN2C(N)=N/C(=N\c3ccc(C#N)c(C(F)(F)F)c3)C2(C)C1 (centres undefined) | <10% | <10% | <10% | – | – | – | – | –
9 | CC12CC(C(F)(F)F)=NN1C(=N)O/C2=N\c1ccc(C#N)c(C(F)(F)F)c1 (centres undefined) | – | 55% | 29% | – | – | – | – | –
10 | CC12CC(c3c(F)c(F)c(F)c(F)c3F)=NN1C(N)=N/C2=N\c1ccc(C#N)c(C(F)(F)F)c1 (centres undefined) | <10% | <10% | 21% | – | – | – | – | –
11 | CC1(/C(N)=N/c2ccc(C#N)c(C(F)(F)F)c2)CC(C(F)(F)F)=NN1 (centres undefined) | 20% | 39% | 76% | – | – | – | – | –
12 | CC12CC(C(F)(F)F)=NN1C(N)=N/C2=N\c1ccc([N+](=O)[O-])c(C(F)(F)F)c1 (centres undefined) | <10% | <10% | <10% | – | – | – | – | –
13 | CC1(/C(=N/c2ccc(C#N)c(C(F)(F)F)c2)N2CCCC2)CC(C(F)(F)F)=NN1 (centres undefined) | <10% | <10% | <10% | – | – | – | – | –
14 | C[C@]12CC(C(F)(F)F)=NN1C(N)=N/C2=N\c1ccc(C#N)c(C(F)(F)F)c1 | 30% | – | 91% | 0.07 mg/day | 36% | – | – | –
15 | CN/C(=N\c1ccc(C#N)c(C(F)(F)F)c1)C1(C)CC(C(F)(F)F)=NN1 (centres undefined) | 15% | – | 17% | – | – | 15% | – | –
16 | CON/C(=N\c1ccc(C#N)c(C(F)(F)F)c1)C1(C)CC(C(F)(F)F)=NN1 (centres undefined) | <10% | 14% | 23% | – | – | – | – | –
17 | CCC(=O)O[C@H]1CC[C@H]2[C@@H]3CCC4=CC(=O)CC[C@]4(C)[C@H]3CC[C@]12C [TESTOSTERONE PROPIONATE] | – | – | – | – | – | – | 100% | 100%
18 | C[C@@]12CC(C(F)(F)F)=NN1C(N)=N/C2=N\c1ccc(C#N)c(C(F)(F)F)c1 | <10% | – | 72% | 0.85 mg/day | 29% | – | – | –
19 | CCc1c(/N=C2\N=C(N)N3N=C(C(F)(F)F)CC23C)ccc(C#N)c1C(F)(F)F (centres undefined) | <10% | <10% | 19% | – | – | – | – | –
20 | CC1(/C(=N/c2ccc(C#N)c(C(F)(F)F)c2)NO)CC(C(F)(F)F)=NN1 (centres undefined) | <10% | <10% | <10% | – | – | – | – | –
21 | CC1(/C(=N/c2ccc(C#N)c(C(F)(F)F)c2)NS(C)(=O)=O)CC(C(F)(F)F)=NN1 (centres undefined) | <10% | <10% | <10% | – | – | – | – | –
22 | CC12CC(C(F)(F)F)=NN1C(NC(=O)C(F)(F)F)=N/C2=N\c1ccc(C#N)c(C(F)(F)F)c1 (centres undefined) | 31% | 55% | 61% | – | – | – | – | –
